The values below come from paper PMC4646787 (Science Advances, 2015).

Non-standard residues stand in square brackets, D forms with d. Residues, ends and D or L forms follow the SMILES beside them. sY = N[C@@H](Cc1ccc(OS(=O)(=O)O)cc1)C(=O)O

Experiment [1] concerns the target T1, XA21 (Oryza sativa subsp. indica, UniProt Q1MX30).
T1 sequence (Q1MX30 24-1025): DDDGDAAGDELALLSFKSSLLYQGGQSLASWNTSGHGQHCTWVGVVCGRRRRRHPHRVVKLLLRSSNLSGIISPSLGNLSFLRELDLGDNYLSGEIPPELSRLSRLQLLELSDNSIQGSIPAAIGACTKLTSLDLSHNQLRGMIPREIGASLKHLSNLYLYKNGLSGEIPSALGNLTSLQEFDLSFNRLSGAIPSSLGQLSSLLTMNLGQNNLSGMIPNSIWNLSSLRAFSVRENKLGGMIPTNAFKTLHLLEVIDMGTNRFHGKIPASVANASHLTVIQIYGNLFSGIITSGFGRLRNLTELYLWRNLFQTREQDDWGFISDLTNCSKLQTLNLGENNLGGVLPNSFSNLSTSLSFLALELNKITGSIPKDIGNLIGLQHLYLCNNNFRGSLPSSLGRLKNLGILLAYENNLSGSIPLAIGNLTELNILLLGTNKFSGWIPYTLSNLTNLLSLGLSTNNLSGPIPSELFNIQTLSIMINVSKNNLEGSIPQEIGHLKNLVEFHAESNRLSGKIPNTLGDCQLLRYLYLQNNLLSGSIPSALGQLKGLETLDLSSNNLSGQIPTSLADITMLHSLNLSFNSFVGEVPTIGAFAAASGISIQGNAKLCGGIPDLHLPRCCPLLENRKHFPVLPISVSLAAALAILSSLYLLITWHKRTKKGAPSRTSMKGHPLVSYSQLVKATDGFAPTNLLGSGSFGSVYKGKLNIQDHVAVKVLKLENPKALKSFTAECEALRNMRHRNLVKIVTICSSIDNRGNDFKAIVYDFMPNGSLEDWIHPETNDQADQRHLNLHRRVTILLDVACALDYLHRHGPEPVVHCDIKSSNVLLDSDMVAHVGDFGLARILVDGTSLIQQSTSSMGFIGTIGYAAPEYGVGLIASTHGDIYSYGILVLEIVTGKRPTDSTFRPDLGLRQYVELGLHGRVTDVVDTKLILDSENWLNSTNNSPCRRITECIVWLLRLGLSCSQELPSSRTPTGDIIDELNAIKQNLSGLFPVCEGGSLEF
Nature of the experiment: Ethylene production in Ubi::XA21 rice leaves. The format is cell-based, rice (Oryza sativa ssp. japonica). Particulars: 1 μM peptide, 4 hours, gas chromatography, n = 3, Fig. 3C. Summed up: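 Ubi::XA21 Kitaake plants (3–4 weeks, hydroponic) were used. Leaves were cut into ~0.3 to 0.5 mm strips and floated on water overnight at room temperature. Strips were then incubated with water or peptide (1 μM) in sealed tubes. Ethylene accumulated in the headspace over 4 h was measured by gas chromatography.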

The target of experiment [2] is T1, XA21. Nature of the experiment: ROS production. The class given is cell-based, rice (Oryza sativa ssp. japonica). Summed up: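 Leaves of 4- to 6-week-old hydroponic Kitaake and Ubi::XA21 plants were cut along the midvein into 1–1.5 mm pieces and floated overnight on autoclaved ddH2O. Two pieces per well went into L-012 plus horseradish peroxidase (0.5 to 2 mg/ml), with peptide or mock (ddH2O or peptide buffer). Chemiluminescence was read for 3 h at 0.5 s per reading, n = 6. EC50 was the half-maximal total 3-h ROS over a peptide concentration series.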

Turning to HVGGGDYPPPGANPKHDPPPR [RaxX21-Y], the “Ethylene production, result in words” value at XA21 [1] is listed as “but not RaxX21-Y”.

For orientation: EC50 means the concentration giving half of the maximal effect. Consider `CC(C)C[C@H](N)C(=O)N[C@@H](Cc1c[nH]c2ccccc12)C(=O)N[C@@H](CCCCN)C(=O)N[C@@H](Cc1c[nH]cn1)C(=O)N[C@H](C(=O)NCC(=O)NCC(=O)NCC(=O)N[C@@H](CC(=O)O)C(=O)N[C@@H](Cc1ccc(OS(=O)(=O)O)cc1)C(=O)N1CCC[C@H]1C(=O)N1CCC[C@H]1C(=O)N1CCC[C@H]1C(=O)NCC(=O)N[C@@H](C)C(=O)N[C@@H](CC(N)=O)C(=O)N1CCC[C@H]1C(=O)N[C@@H](CCCCN)C(=O)N[C@@H](Cc1c[nH]cn1)C(=O)N[C@@H](CC(=O)O)C(=O)N1CCC[C@H]1C(=O)N1CCC[C@H]1C(=O)N1CCC[C@H]1C(=O)N[C@@H](CCCNC(=N)N)C(=O)O)C(C)C` [RaxX24-sY] (H-LWKHVGGGD[sY]PPPGANPKHDPPPR-OH; N-terminus and C-terminus assumed), for which the EC50 at XA21 [2] is approximately 0.03 µM.
